Data as given in PubChem BioAssay AID463209 (The Scripps Research Institute Molecular Screening Center, 2010).
Activity calls are given as the source filed them.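 How the source made its calls: active means parasite growth inhibition of at least 50% in red blood cells; inactive means the rest.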

What follows are compounds tested on P. falciparum 3D7 in RBCs, 3H-hypoxanthine incorporation, 48 h (assay: blood-stage malaria parasite growth inhibition – cell-based, radiolabel readout, RBCs, P. falciparum M1AAP inhibitor project, late-stage follow-up (AID 463209)). Details: at 10 µM; hits give high values.
Summary of the method: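 Assay system: Plasmodium falciparum clone 3D7 in human red blood cells | Buffer or medium: Hypoxanthine-free RPMI medium with 10% serum | Compound: 10 µM single dose | Schedule: 48 h at 37 °C, low-oxygen gas mix | Signal: 3H beta counting after harvest | Measure: % growth inhibition versus vehicle control | Benchmarks: Uninfected RBCs, vehicle-only parasites | Repeats: 6–9 replicates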

Structure (SMILES)	inhibition
O=C(O)CCC(=O)N1N=C(c2c(-c3ccccc3)c3cc(Cl)ccc3[nH]c2=O)CC1c1cccs1 (stereo not drawn)	0% (inactive)
O=C1/C(=C/c2cccs2)SC(=S)N1NS(=O)(=O)c1ccccc1	1% (inactive)
O=C(NCCC1=CCCCC1)C1CCN(S(=O)(=O)c2ccc(Br)s2)CC1	0% (inactive)
COc1ccc(C2CC(c3c(-c4ccccc4)c4cc(Cl)ccc4[nH]c3=O)=NN2C(=O)CCC(=O)O)cc1 (stereo not drawn)	0% (inactive)
COc1ccc(OC)c(/C=C2\SC(=S)N(C(C(=O)O)c3ccccc3)C2=O)c1 (stereo not drawn)	3% (inactive)
O=C(Nn1c(C2CCC2)nc2ccccc2c1=O)c1cccs1	8% (inactive)
O=C(NCc1ccco1)C1CCCN(S(=O)(=O)c2cccc3nonc23)C1 (stereo not drawn)	0% (inactive)
COc1ccccc1-c1nc2ccccc2c(=O)n1NC(=O)c1cccs1	4% (inactive)
O=C(O)CCC(=O)N1N=C(c2c(-c3ccccc3)c3cc(Cl)ccc3[nH]c2=O)CC1c1ccco1 (stereo not drawn)	0% (inactive)
CC(=O)N1N=C(c2c(O)n(C)c(=O)n(C)c2=O)CC1c1ccccc1 (stereo not drawn)	2% (inactive)
O=C1N=c2ccccc2=C1c1sc(=S)n(NC(=O)c2cccc(O)c2)c1O	0% (inactive)
O=C1N=c2ccccc2=C1c1sc(=S)n(NC(=O)c2ccccc2)c1O	6% (inactive)
O=C(NCc1cccc(F)c1)C1CCN(S(=O)(=O)Cc2ccccc2)CC1	15% (inactive)
